Calls of active or inactive are those of the source. The calls are words filed in the database; no cut-off is given here.
Tested on: not listed separately
Assay: Ex vivo inhibition of MAOA in CD1 mouse brain homogenates assessed as assessed as inhibition of 5-HT deamination by measuring 5-HIAA metabolite levels at 30 mg/kg, po administered as single acute dose via gavage and measured after 1 hr by HPLC analysis (reference value: 0.28 +/- 0.011 ug/g)
Format: functional
Conditions: not given

Row | SMILES | Activity [µg/g]
1 | COc1cccc(C2CC(c3ccccc3)=NN2C(=O)Cn2c(=O)oc3ccccc32)c1 (configuration not stated) | 0.32

Tested on: not listed separately
Assay: Cytotoxicity against human HepG2 cells assessed as cell viability at 15 uM incubated for 2 hrs by MTT assay relative to control
Format: cell-based
Conditions: read-out: Activity
Method in brief: (§1)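 HepG2 human hepatoma cells; viability read by MTT assay, with 0.1% DMSO as vehicle control. Viability given as % of control, mean ± SEM (n = 3); p < 0.05 taken as significant.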

Row | SMILES | viability at 2 h, 15 µM [%]
2 | COc1cccc(C2CC(c3ccccc3)=NN2C(=O)Cn2c(=O)oc3ccccc32)c1 (configuration not stated) | 88.3

Tested on: not listed separately
Assay: Selectivity index, ratio of Ki for inhibition of recombinant human MAO-A to Ki for inhibition of recombinant human MAO-B using p-tyramine as substrate
Conditions: not given

Row | SMILES | Ratio Ki
3 | COc1cccc(C2CC(c3ccccc3)=NN2C(=O)Cn2c(=O)oc3ccccc32)c1 (configuration not stated) | 0.00097

Tested on: not listed separately
Assay: Ex vivo inhibition of MAOA in CD1 mouse brain homogenates assessed as dopamine levels at 30 mg/kg, po administered as single acute dose via gavage and measured after 1 hr by ELISA kit method (reference value: 7.08 +/- 0.58 ug/g)
Format: functional
Conditions: not given

Row | SMILES | Activity [µg/g]
4 | COc1cccc(C2CC(c3ccccc3)=NN2C(=O)Cn2c(=O)oc3ccccc32)c1 (configuration not stated) | 7.08

Tested on: not listed separately
Assay: Cytotoxicity against human HepG2 cells assessed as cell viability at 7.5 uM incubated for 2 hrs by MTT assay relative to control
Format: cell-based
Conditions: read-out: Activity
Method in brief: as §1

Row | SMILES | viability at 2 h, 7.5 µM [%]
5 | COc1cccc(C2CC(c3ccccc3)=NN2C(=O)Cn2c(=O)oc3ccccc32)c1 (configuration not stated) | 96.2

Tested on: not listed separately
Assay: Ex vivo inhibition of MAOA in CD1 mouse brain homogenates assessed as 5-HT levels at 30 mg/kg, po administered as single acute dose via gavage and measured after 1 hr by ELISA kit method (reference value: 0.80 +/- 0.006 ug/g)
Format: functional
Conditions: not given

Row | SMILES | Activity [µg/g]
6 | COc1cccc(C2CC(c3ccccc3)=NN2C(=O)Cn2c(=O)oc3ccccc32)c1 (configuration not stated) | 0.88

Target: T1, Amine oxidase [flavin-containing] B (Homo sapiens, UniProt P27338)
T1 sequence (P27338 whole entry): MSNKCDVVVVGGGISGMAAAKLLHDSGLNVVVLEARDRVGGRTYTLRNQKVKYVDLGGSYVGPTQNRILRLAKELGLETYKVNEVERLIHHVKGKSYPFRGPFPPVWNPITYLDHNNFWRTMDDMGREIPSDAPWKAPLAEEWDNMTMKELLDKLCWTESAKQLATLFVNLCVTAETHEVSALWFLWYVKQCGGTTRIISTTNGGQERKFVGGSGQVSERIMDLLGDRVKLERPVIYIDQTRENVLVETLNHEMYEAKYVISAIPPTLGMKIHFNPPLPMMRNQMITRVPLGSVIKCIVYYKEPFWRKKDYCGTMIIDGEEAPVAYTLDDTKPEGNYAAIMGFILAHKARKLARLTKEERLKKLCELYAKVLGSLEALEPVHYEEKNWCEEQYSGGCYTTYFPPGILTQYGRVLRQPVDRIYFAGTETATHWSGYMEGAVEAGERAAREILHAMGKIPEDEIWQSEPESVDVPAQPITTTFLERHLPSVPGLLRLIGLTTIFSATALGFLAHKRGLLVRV
Assay: Inhibition of recombinant human MAO-B expressed in baculovirus infected BTI insect cells using p-tyramine as substrate incubated for 30 mins by Amplex red reagent based fluorescence analysis
Format: cell-based
Conditions: not given

Row | SMILES | Ki [µM]
7 | COc1cccc(C2CC(c3ccccc3)=NN2C(=O)Cn2c(=O)oc3ccccc32)c1 (configuration not stated) | 8.25

Target: T1, Amine oxidase [flavin-containing] B
Assay: Reversible inhibition of human MAO-B assessed as residual enzyme activity at 4 fold IC50 incubated for 15 mins and measured 24 hrs post dialysis relative to control
Conditions: 24.25 h, time 1455 min
Method in brief: (§2)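 Dialysed (MWCO 12 000) at 4 °C for 24 h against 100 mM potassium phosphate pH 7.4, 5% sucrose, buffer changed twice. Dialysed and undialysed mixtures assayed together; residual activity from triplicates.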

Row | SMILES | Activity [%]
8 | COc1cccc(C2CC(c3ccccc3)=NN2C(=O)Cn2c(=O)oc3ccccc32)c1 (configuration not stated) | 92.25

Target: T1, Amine oxidase [flavin-containing] B
Assay: Reversible inhibition of human MAO-B assessed as residual enzyme activity at 4 fold IC50 incubated for 15 mins and measured before dialysis relative to control
Conditions: not given
Method in brief: as §2

Row | SMILES | Activity [%]
9 | COc1cccc(C2CC(c3ccccc3)=NN2C(=O)Cn2c(=O)oc3ccccc32)c1 (configuration not stated) | 85

Tested on: Mus musculus
Assay: Antidepressant-like activity in CD1 mouse assessed as reduction in immobility time at 30 mg/kg, po administered via gavage for 7 days and measured 1 h post last dose by Porsolt-forced swim test
Format: functional, organism-based
Conditions: time 7.0 day
Method in brief: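 Male albino CD-1 mice (20–25 g), 12 h light/dark, food and water ad libitum. Dosed by oral gavage once daily for 7 days in 200 μL 0.5% CMC; vehicle-only controls. […] Forced swim test run 1 h after the last dose. Immobility scored every 60 s over 6 min; n = 8–12.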

Row | SMILES | Activity
10 | COc1cccc(C2CC(c3ccccc3)=NN2C(=O)Cn2c(=O)oc3ccccc32)c1 (configuration not stated) | Active

Tested on: not listed separately
Assay: Ex vivo inhibition of MAOA in CD1 mouse brain homogenates assessed as assessed as inhibition of dopamine deamination by measuring DOPAC metabolite levels at 30 mg/kg, po administered as single acute dose via gavage and measured after 1 hr by HPLC analysis (reference value: 1.22 +/- 0.2 ug/g)
Format: functional
Conditions: not given

Row | SMILES | Activity [µg/g]
11 | COc1cccc(C2CC(c3ccccc3)=NN2C(=O)Cn2c(=O)oc3ccccc32)c1 (configuration not stated) | 1.23

Tested on: not listed separately
Assay: Cytotoxicity against human HepG2 cells assessed as cell viability at 30 uM incubated for 2 hrs by MTT assay relative to control
Format: cell-based
Conditions: read-out: Activity
Method in brief: as §1

Row | SMILES | viability at 2 h, 30 µM [%]
12 | COc1cccc(C2CC(c3ccccc3)=NN2C(=O)Cn2c(=O)oc3ccccc32)c1 (configuration not stated) | 77.3

Tested on: not listed separately
Assay: Permeability of compound in PBS/EtOH buffer (70:30) at 25 ug/ml incubated for 16 hrs by UV plate reader based PAMPA-BBB
Conditions: not given

Row | SMILES | Papp at 16 h, 25 ug/ml [×10⁻⁶ cm/s]
13 | COc1cccc(C2CC(c3ccccc3)=NN2C(=O)Cn2c(=O)oc3ccccc32)c1 (configuration not stated) | 8.9

Tested on: not listed separately
Assay: Ex vivo inhibition of MAOA in CD1 mouse brain homogenates assessed as MAOA level at 30 mg/kg, po administered as subchronic dose via gavage for 7 days and measured 1 hr post last dose by monoamine oxidase assay (reference value: 0.40 +/- 0.005 nmol/min/mg)
Format: functional
Conditions: time 7 day

Row | SMILES | Activity [nmol/min/mg]
14 | COc1cccc(C2CC(c3ccccc3)=NN2C(=O)Cn2c(=O)oc3ccccc32)c1 (configuration not stated) | 0.29

Tested on: not listed separately
Assay: Ex vivo inhibition of MAOA in CD1 mouse brain homogenates assessed as 5-HT levels at 30 mg/kg, po administered as subchronic dose via gavage for 7 days and measured 1 hr post last dose by ELISA kit method (reference value: 0.78 +/- 0.01 ug/g)
Format: functional
Conditions: time 7 day

Row | SMILES | Activity [µg/g]
15 | COc1cccc(C2CC(c3ccccc3)=NN2C(=O)Cn2c(=O)oc3ccccc32)c1 (configuration not stated) | 1.01

Target: T2, Amine oxidase [flavin-containing] A (Homo sapiens, UniProt P21397)
T2 sequence (P21397 whole entry): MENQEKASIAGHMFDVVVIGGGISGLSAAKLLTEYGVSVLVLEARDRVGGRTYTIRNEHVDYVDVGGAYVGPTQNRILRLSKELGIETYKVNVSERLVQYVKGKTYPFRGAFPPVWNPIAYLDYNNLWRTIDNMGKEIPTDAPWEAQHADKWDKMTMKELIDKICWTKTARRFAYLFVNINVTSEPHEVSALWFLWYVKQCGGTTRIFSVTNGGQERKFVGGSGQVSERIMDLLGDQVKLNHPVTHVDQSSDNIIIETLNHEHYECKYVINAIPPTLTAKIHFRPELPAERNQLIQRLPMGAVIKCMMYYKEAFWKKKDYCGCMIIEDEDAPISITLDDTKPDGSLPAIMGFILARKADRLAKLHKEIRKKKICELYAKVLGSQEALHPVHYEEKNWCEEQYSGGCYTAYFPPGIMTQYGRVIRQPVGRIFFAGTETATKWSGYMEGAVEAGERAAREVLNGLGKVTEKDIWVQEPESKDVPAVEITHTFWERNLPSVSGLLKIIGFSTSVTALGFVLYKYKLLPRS
Assay: Reversible inhibition of human MAO-A assessed as residual enzyme activity at 4 fold IC50 incubated for 15 mins and measured before dialysis by dialysis method relative to control
Conditions: not given
Method in brief: as §2

Row | SMILES | Activity [%]
16 | COc1cccc(C2CC(c3ccccc3)=NN2C(=O)Cn2c(=O)oc3ccccc32)c1 (configuration not stated) | 24.55

Target: T2, Amine oxidase [flavin-containing] A
Assay: Reversible inhibition of human MAO-A assessed as residual enzyme activity at 4 fold IC50 incubated for 15 mins and measured 24 hrs post dialysis by dialysis method relative to control
Conditions: 24.25 h, time 1455 min
Method in brief: as §2

Row | SMILES | Activity [%]
17 | COc1cccc(C2CC(c3ccccc3)=NN2C(=O)Cn2c(=O)oc3ccccc32)c1 (configuration not stated) | 91.74

Target: T2, Amine oxidase [flavin-containing] A
Assay: Inhibition of recombinant human MAO-A expressed in baculovirus infected BTI insect cells using p-tyramine as substrate incubated for 30 mins by Amplex red reagent based fluorescence analysis
Conditions: not given

Row | SMILES | Ki [µM]
18 | COc1cccc(C2CC(c3ccccc3)=NN2C(=O)Cn2c(=O)oc3ccccc32)c1 (configuration not stated) | 0.008

Tested on: not listed separately
Assay: Ex vivo inhibition of MAOA in CD1 mouse brain homogenates assessed as MAOA level at 30 mg/kg, po administered as single acute dose via gavage and measured after 1 hr by monoamine oxidase assay (reference value: 0.40 +/- 0.012 nmol/min/mg)
Format: functional
Conditions: not given

Row | SMILES | Activity [nmol/min/mg]
19 | COc1cccc(C2CC(c3ccccc3)=NN2C(=O)Cn2c(=O)oc3ccccc32)c1 (configuration not stated) | 0.31

Tested on: not listed separately
Assay: Ex vivo inhibition of MAOA in CD1 mouse brain homogenates assessed as inhibition of 5-HT deamination by measuring 5-HIAA metabolite levels by using at 30 mg/kg, po administered as subchronic dose via gavage for 7 days and measured 1 hr post last dose by HPLC analysis (reference value: 0.18 +/- 0.01 ug/g)
Format: functional
Conditions: time 7 day

Row | SMILES | Activity [µg/g]
20 | COc1cccc(C2CC(c3ccccc3)=NN2C(=O)Cn2c(=O)oc3ccccc32)c1 (configuration not stated) | 0.24

Tested on: not listed separately
Assay: Effect on locomotor activity in CD1 mouse assessed as total distance traveled at 30 mg/kg, po administered via gavage for 7 days by open field test
Format: ADME, organism-based
Conditions: in vivo, 168 h, time 7 day
Method in brief: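 Each mouse placed in the centre of a 50 × 50 × 30 cm black box and video-tracked; total distance travelled over 5 min; n = 8–10.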

Row | SMILES | Activity
21 | COc1cccc(C2CC(c3ccccc3)=NN2C(=O)Cn2c(=O)oc3ccccc32)c1 (configuration not stated) | Non-Toxic

Tested on: Mus musculus
Assay: Antidepressant-like activity in CD1 mouse assessed as reduction in immobility time at 30 mg/kg, po administered via gavage as single dose measured after 1 hr by Porsolt-forced swim test
Format: functional, organism-based
Conditions: not given

Row | SMILES | Activity
22 | COc1cccc(C2CC(c3ccccc3)=NN2C(=O)Cn2c(=O)oc3ccccc32)c1 (configuration not stated) | inactive
